Screens (PubChem BioAssay)
NCF1 inh: blocks human p47phox regulatory protein of NADPH oxidases; p47phox/p22phox peptide binding, fluorescence polarization, 2 h; P14598; AID 1274; hit rate 0.53% among 220,000; inhibition, % at 24.7 µM;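 also: 0% = p47phox with labelled peptide and 100% = labelled peptide alone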
RBBP9 inhibitor: inhibitors of human serine hydrolase RBBP9; inhibition, % at 7.94 µM; O75884; AID 1515; recombinant RBBP9, FP-Rh probe fluorescence polarization; hit rate 0.2% among 220,000;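 active = inhibition above the campaign mean of all tested compounds plus 3 SD, cut at about 14% in these data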;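 also: plate controls were DMSO wells with RBBP9 for no effect and wells lacking RBBP9 protein for full effect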
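Test system – recombinant human RBBP9 · Input – RBBP9 2.5 µM in dispensing solution, pre-mixing · Medium – Tris buffer pH 8.0, NaCl, Pluronic · Schedule – preincubation 30 min plus labeling 45 min at 25 °C · Measured by – fluorescence polarization · Measure – % inhibition · Controls – DMSO and no-protein wells · Replicates – one well per compound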
eIF4E 4G PPI: inhibitors of eIF4E and eIF4G interaction in translation initiation. P63073+Q04637. hit rate 0.37% among 220,000. TR-FRET eIF4E-eIF4GI(517-606) binding, 2 h. inhibition, % at 21.7 µM;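 also: 0% = full FRET control wells and 100% = background wells lacking eIF4GI fragment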
Target sequence (P63073 whole entry, looked up, the tested form may be a part): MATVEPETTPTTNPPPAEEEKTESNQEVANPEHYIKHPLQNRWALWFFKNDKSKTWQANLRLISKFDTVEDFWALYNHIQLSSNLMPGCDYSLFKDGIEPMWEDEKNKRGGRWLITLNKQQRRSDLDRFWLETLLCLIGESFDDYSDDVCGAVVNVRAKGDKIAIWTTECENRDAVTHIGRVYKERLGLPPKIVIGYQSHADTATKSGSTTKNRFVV
Target sequence (Q04637 whole entry, looked up, the tested form may be a part): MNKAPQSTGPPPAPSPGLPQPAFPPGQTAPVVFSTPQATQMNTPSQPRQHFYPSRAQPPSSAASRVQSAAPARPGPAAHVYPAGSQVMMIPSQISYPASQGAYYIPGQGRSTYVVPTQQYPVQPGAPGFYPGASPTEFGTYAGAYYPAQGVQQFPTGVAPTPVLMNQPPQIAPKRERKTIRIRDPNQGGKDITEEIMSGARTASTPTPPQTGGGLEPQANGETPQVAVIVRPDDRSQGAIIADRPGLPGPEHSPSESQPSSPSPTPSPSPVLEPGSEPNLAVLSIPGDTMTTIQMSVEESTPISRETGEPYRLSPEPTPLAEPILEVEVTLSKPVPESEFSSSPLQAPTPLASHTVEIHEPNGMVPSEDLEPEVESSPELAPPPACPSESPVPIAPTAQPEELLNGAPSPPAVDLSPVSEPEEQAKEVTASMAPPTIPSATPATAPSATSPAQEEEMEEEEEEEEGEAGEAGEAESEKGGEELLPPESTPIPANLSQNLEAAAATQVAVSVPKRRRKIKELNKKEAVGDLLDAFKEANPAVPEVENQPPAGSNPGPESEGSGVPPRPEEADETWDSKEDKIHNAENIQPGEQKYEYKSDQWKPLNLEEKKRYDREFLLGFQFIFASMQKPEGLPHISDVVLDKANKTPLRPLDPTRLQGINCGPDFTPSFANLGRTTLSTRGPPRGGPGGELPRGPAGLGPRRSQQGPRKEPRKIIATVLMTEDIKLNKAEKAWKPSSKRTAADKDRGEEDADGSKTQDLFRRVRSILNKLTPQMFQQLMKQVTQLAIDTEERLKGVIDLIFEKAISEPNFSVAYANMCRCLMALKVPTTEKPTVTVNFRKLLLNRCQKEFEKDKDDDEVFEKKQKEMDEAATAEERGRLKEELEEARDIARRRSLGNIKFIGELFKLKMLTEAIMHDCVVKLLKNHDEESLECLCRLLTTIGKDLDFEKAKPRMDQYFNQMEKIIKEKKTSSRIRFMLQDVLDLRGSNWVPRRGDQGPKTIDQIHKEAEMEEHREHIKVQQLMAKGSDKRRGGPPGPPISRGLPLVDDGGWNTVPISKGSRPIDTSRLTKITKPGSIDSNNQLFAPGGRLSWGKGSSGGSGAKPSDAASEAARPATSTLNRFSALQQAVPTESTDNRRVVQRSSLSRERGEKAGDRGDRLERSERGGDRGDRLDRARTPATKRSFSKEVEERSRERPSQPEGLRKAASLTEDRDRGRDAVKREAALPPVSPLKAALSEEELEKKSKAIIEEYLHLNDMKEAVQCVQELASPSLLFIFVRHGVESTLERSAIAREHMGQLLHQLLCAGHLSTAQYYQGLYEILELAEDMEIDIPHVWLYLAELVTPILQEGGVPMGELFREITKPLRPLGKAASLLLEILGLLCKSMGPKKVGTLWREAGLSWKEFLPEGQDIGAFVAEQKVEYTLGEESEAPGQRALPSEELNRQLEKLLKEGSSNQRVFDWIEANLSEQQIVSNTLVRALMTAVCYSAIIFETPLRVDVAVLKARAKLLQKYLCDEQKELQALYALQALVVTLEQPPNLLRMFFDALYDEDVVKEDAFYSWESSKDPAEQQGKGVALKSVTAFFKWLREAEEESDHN
Wee1 degr inh: human Wee1 degradation inhibition, primary screen | P30291 | HeLa Luc-Wee1K328M stability, luciferase luminescence; 100% = proteasome inhibitor MG132 effect | reporter increase, % at 5 µM | hit rate 1.2% among 220,000 | AID 1321;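 active = activation above the mean of all tested compounds plus 3 SD, set per screening run, cut at about 8.8% in these data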;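 also: cells exposed to compound for 20 h before luminescence read; 0% = DMSO alone and 100% = MG132 at 30 µM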
14-3-3 Bad inh: disrupts binding of bovine 14-3-3 zeta to phospho-Bad peptide. P63103. TR-FRET 14-3-3zeta/Dy647-pBad peptide displacement, 1 h. inhibition, % at 21.7 µM. hit rate 0.71% among 220,000;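 active = inhibition above about 70%, limit read from the data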;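 also: 0% = full 14-3-3 plus peptide FRET controls and 100% = background without 14-3-3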
* marks the source's active call; other numbers are inactive results; ! = not active in a repeat; [ ] = dose if it differs, or a comment. Shown are actives, neighbours in structure and some others; about 2.8% of the full set was active somewhere.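 The calls were made as follows, unless noted: active = inhibition above about 30% (limit read from the data); inactive = the rest.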

SMILES	NCF1 inh	RBBP9 inhibitor	eIF4E 4G PPI	Wee1 degr inh	14-3-3 Bad inh
COc1ccccc1CNC(=O)C1CC(c2ccc([N+](=O)[O-])cc2)=NO1 (stereo unspecified)	-11.1	3.0	4.6	0.5	10.7
COc1cc(CNc2ccc(N3CCCC3)cc2)ccc1OCc1ccccc1F	-2.7	-3.0	31.8*[fluorescence artefact?]	2.7	1.8
CCC(C)(C)n1nnnc1C(CC(C)C)N1CCC(C(N)=O)CC1 (stereo unspecified)	-1.9	-8.2	-4.5	3.0	6.2
O=C(CN1CCOCCOCCOCC1)Nc1ccccc1	-10.5	-6.7	-6.4	-1.7	7.4
Cc1cc(-c2n[nH]c(=S)n2Cc2ccccc2)cs1	41.0*	-5.5	6.6	-2.3	12.3
N#Cc1ccc(NC(=O)COC(=O)CCc2nc3ccccc3c(=O)[nH]2)cc1	-12.6	-6.8	1.7	9.7*	-4.4
Cc1cc(C(=O)OCC(=O)c2cccc([N+](=O)[O-])c2)c2ccccc2n1	3.8	5.5	6.1	9.5*	2.4
CCc1ccc2[nH]c3nc(SCc4nnc(-c5ccccc5)o4)nnc3c2c1	3.4	-6.9	-15.0	-1.5	12.1
COc1ccc(/C=N/Nc2nc(=O)[nH]nc2C)cc1OC	-2.8	-4.3	-1.0	2.5	-9.5
Fc1ccc(N=c2ssnc2Cl)c(F)c1	8.7	-7.1	51.4*	-1.0	41.5
Cc1nc2ccc(NC(=S)N3CCN(c4ccccn4)CC3)cc2nc1C	-9.8	-2.7	-2.0	9.0*	-9.2
CCOC(=O)c1c(CN(C)C)n(-c2ccccc2)c2cc(Br)c(OC)cc12	-15.2	-6.8	2.6	0.2	3.2
Cc1c(C#N)c(=O)c(-[n+]2ccccc2)c([S-])n1-c1ccc(Cl)cc1	-9.3	-12.5	-12.3	-1.6	-0.5
CC1SC(=NC(=O)C(C)N2C(=O)c3ccccc3C2=O)NC1=O (stereo unspecified)	-6.9	-5.8	3.3	-0.6	1.5
CN1CCC(N(C)CC(=O)Nc2ccccc2N2CCOCC2)CC1	-11.6	-1.5	8.0	-0.6	78.8*
COc1ccccc1N=Nc1nc(-c2ccccc2)c(-c2ccccc2)[nH]1	119.1*	-13.8	-0.5	-2.2	1.5
COc1cc(CCC(=O)Nc2ccc(Br)c(C(F)(F)F)c2)cc(OC)c1OC	-14.5	-9.2	-1.0	1.5	-5.6
COc1cc2c(C(=O)OCCN(C)C)c(CSc3ccccc3)n(C)c2cc1Br	7.3	-4.9	-3.5	10.4*	13.2
Cc1ccc(N/C(=C\C(=O)c2ccccc2)C(=O)O)cc1	-3.4	-8.8	-0.9	-1.2	5.8
CCN(CC)C(=O)CSc1nc(N)c2c3c(sc2n1)CC(C)CC3 (stereo unspecified)	58.7*	2.3	18.4	-0.5	-1.9
CC(C)c1ccc(/C=C/C(=O)Nc2nncs2)cc1	-4.7	-4.0	4.8	9.5*	5.2
COc1ccc(-c2nn(-c3ccccc3F)cc2CNCCn2nc(C)cc2C)cc1	-10.4	-4.9	2.1	-2.9	-2.3
COc1cc(C2SCCS2)cc(Br)c1Oc1ncccc1[N+](=O)[O-]	-9.8	-4.3	-1.9	13.4*	-4.2
COc1ccc(CN2C(=O)c3cccnc3C2O)cc1 (stereo unspecified)	-15.1	-7.0	6.5	-1.8	86.6*
C=C1c2ccccc2NC(=S)N1Cc1ccc2c(c1)OCO2	-10.0	-6.3	-3.2	8.7	-1.2
SMILES	NCF1 inh	RBBP9 inhibitor	eIF4E 4G PPI	Wee1 degr inh	14-3-3 Bad inh
CCOC(=O)/C(=N/Nc1ccc(Cl)cc1)Sc1nnnn1-c1ccc(C)cc1	-13.2	-3.5	-1.3	10.8*	-9.7
Cc1nnc(Nc2ccc3c(c2)OCO3)c2ccccc12	-4.0	-2.6	7.1	-0.1	81.8*[fluorescence artefact?]
CC(C)CNC(=O)CC(c1ccccc1)c1ccccc1	4.4	-1.4	0.0	-2.7	-13.1
O=C(OCc1cc(=O)n2c(n1)sc1ccccc12)c1ccc(O)cc1	-80.2	-18.0	10.2	1.9	40.9
CCC(C(=O)OCC(=O)c1ccc2c(c1)NC(=O)CO2)c1ccccc1 (stereo unspecified)	-8.6	-0.4	-1.5	-0.7	4.9
CCOC(=O)Cn1nc(C)n(-c2ccccc2)c1=O	-0.4	-1.7	-3.8	-0.7	-7.8
Cc1ccc(N/N=C(\Cc2nc3ccccc3[nH]2)c2ccccc2)cc1	-23.6	0.9	-1.9	16.1*	-4.1
O=C(NCc1ccccc1)C1CCCN1S(=O)(=O)c1cccc2cccnc12 (stereo unspecified)	47.0*	-7.1	-2.7	-0.6	-1.2
CC(OC(=O)c1cccc(S(=O)(=O)Nc2cccc(C(F)(F)F)c2)c1)C(=O)Nc1ccc2c(c1)OCCO2 (stereo unspecified)	-37.4	-9.3	-0.9	9.2*	-7.2
COc1ccccc1CNC(=O)COC(=O)c1cc(C)oc1C	-4.8	14.2	2.5	1.9	-3.0
COc1ccc(C(c2nnnn2C2CCCC2)N2CCN(C3CCCC3)CC2)cc1OC (stereo unspecified)	-6.6	-9.6	5.0	-0.4	56.7
CC1CCc2nc(NC(=O)C3CCCO3)sc2C1 (stereo unspecified)	-14.7	-5.9	-4.1	9.7*	-3.4
Cc1cccc(OCC(=O)O/N=C(\N)Cc2ccc([N+](=O)[O-])cc2)c1	-0.1	-8.9	-0.1	-0.9	-5.9
CCOC(=O)Cc1c(C)nc2c(-c3cccc(Br)c3)cnn2c1C	-13.5	-5.6	18.0	10.0*	-0.3
COC(=O)c1ccc(C(=O)N(CCN(C)C)c2nc3c(Cl)cccc3s2)cc1	-9.6	9.0	4.3	3.0	-12.4
COc1cc(/C=C2/SC(=O)N(Cc3ccccc3Cl)C2=O)ccc1OCc1ccncc1	31.5*	2.7	-2.6	-0.1	3.3
COc1ccccc1NC(=O)CSc1nnc2ccc(-c3cccnc3)nn12	2.1	-6.2	-1.9	-0.3	-15.1
CC12CC3(C)CC(C)(C1)CC(C(=O)NC(=S)N1CCCC1)(C2)C3	28.7	4.7	31.8*	0.1	-7.7
CCC(C)NC(=O)CN(c1ccc(Cl)c(Cl)c1)S(C)(=O)=O (stereo unspecified)	1.9	3.9	3.0	-0.8	-12.1
O=c1[nH]c(CSc2ncnc3sc(-c4ccccc4)cc23)nc2ccccc12	-38.1	-0.1	10.2	0.0	49.6
Cc1ccc(CSCC(=O)Nc2ccc3c(c2)OCO3)cc1	2.4	-8.8	0.6	0.2	-11.4
CCNC(=O)c1c(NC(=O)c2cc(-c3cc(C)ccc3O)n[nH]2)sc2c1CCCC2	52.4*	-4.3	9.6	6.2	45.1
CNS(=O)(=O)c1ccc(OC)c(-c2nnc3c4ccccc4c(C)nn23)c1	12.1	-4.5	-5.2	-0.9	91.7*
C#CCn1c(=NC(=O)c2cc(Cl)sc2Cl)sc2cc(S(N)(=O)=O)ccc21	-29.3	-45.5	4.4	-2.1	76.4*
CCOc1ccc(N/C=C/C(=O)c2ccc(C)cc2)c([N+](=O)[O-])c1	36.8*	-3.3	0.1	0.1	-1.6
